Measured values collected from several papers.
Compare with care: the assays were run in different laboratories.

For `C=CS(=O)(=O)c1ccc(Nc2nc(OCC3CCCCC3)c3nc[nH]c3n2)cc1`, the half-life was 5.27 h (male BALB/c mouse, plasma; intravenous, 20 mg/kg, single dose).
With `CC(=O)O[C@@]12CO[C@@H]1C[C@H](O)[C@@]1(C)C(=O)[C@H](O)C3=C(C)[C@@H](OC(=O)[C@H](O)[C@@H](NC(=O)OC(C)(C)C)c4ccccc4)C[C@@](O)([C@@H](OC(=O)c4ccccc4)[C@H]21)C3(C)C` the half-life was 2.7 h (male Kunming mouse, liver; oral, 20 mg/kg).
For `CC(C)C[C@H](NC(=O)[C@@H]1COCCCCCC(=O)N2C[C@H](F)C[C@H]2C(=O)N1)C(=O)[C@@]1(C)CO1`, the half-life was 0.79 h (male BALB/c mouse, plasma; oral, 150 mg/kg).
The half-life of `O=C1CC[C@H](N2Cc3c(ccc4c3OCC43CCN(C[C@@H]4CCC5(CCN(c6ccc([C@@H]7c8ccc(O)cc8CC[C@@H]7c7ccccc7)cc6)CC5)OC4)CC3)C2=O)C(=O)N1` is reported as roughly 13 h (mouse, plasma; oral, 3 mg/kg).
For `CN1CCN(C(=O)[C@H](CCCN[C@@H]2C[C@H]2c2ccc(F)cc2)NC(=O)c2ccc(-n3ccnn3)cc2)CC1`, the half-life was 5.66 h (CD-1 mouse, plasma; intravenous, 3 mg/kg).
For `CC(C(=O)Nc1c(F)cccc1F)N1CCN(c2ccccc2)CC1` (stereo not shown), the half-life was roughly 0.45 h (female C57BL/6 mouse, brain; intraperitoneal, 10 mg/kg).
The half-life of `COc1cc(C(=O)OCCCN2CCCN(CCCOC(=O)c3cc(OC)c(OC)c(OC)c3)CC2)cc(OC)c1OC` is reported as 0.83 h (male CD-1 mouse, plasma; subcutaneous).
`FC(F)(F)c1nc2c(-c3cc(Cl)cc(Cl)c3)ccnc2[nH]1` has a half-life of greater than 15 h (male C57BL/6 mouse, plasma; oral, 10 mg/kg).
With `CCN1CCN(Cc2ccc(NC(=O)c3ccc(C)c(NC(=O)c4cncc(-c5cccs5)c4)c3)cc2C(F)(F)F)CC1` the half-life was 2.71 h (mouse, plasma; intraperitoneal, 30 mg/kg, single dose).
`CC(C)(C)OC(=O)NNc1nc2nonc2nc1Nc1ccccc1F` has a half-life of 0.25 to 0.45 h (male C57BL/6 mouse, plasma; oral, 10 mg/kg).
For `CCOc1ccc(N(C)S(=O)(=O)c2cc(Cl)sc2C(=O)Nc2cc(Cl)cc(C(=O)O)c2)cc1OC`, the half-life was 0.469 h (male C57BL/6 mouse, plasma; intraperitoneal, 10 mg/kg).
For `CC1=NN(/C(=N/c2nnc(C)s2)Nc2ccc(C)c(C)c2)C(c2cc(F)c(F)c(F)c2)S1` (stereo not shown), the half-life was 1.56 h (male CD-1 mouse, plasma; intravenous, 1 mg/kg).
`Nc1ncn([C@H]2C[C@H](O)[C@@H](CO)O2)c(=O)n1` gave a half-life of 0.91 h (female C57BL/6 mouse, plasma; oral, 0.4 mg/kg).
